According to the RNAGym collection of RNA variant scans (doi:10.1038/s41586-018-0170-7):

B1: tRNA (parent)
chain: GUUCCGUUGGCGUAAUGGUAACGCGUCUCCCUCCUAAGGAGAAGACUGCGGGUUCGAGUCCCGUACGGAACG

Variants of: B1
Assay: yeast fitness, log relative to wild type (ln ratio); higher = fitter; tRNA-Arg(CCU), competitive growth, 37 C, 1 M NaCl
Summary of the method: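 Variants were counted by 125 bp paired-end Illumina sequencing after pools of a combinatorial tRNA-Arg(CCU) library, held on a HIS3 centromeric plasmid in BY4742 lacking the chromosomal gene, grew ~6.5 generations (~26.5 h) in SC-HIS 1M NaCl at 37 °C. Each genotype's fitness is the natural log of its generations relative to the wild type's. Generations were OD-scaled log2 output/input frequencies, inverse-variance weighted over replicates.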

Variant | yeast fitness (ln)
GGUCCGUUGGCGUAAUGGUAACGCGUCUCCCUCCUAAGGAGAAGACUGCGGGUUCGAGUCCCGUAUGGGGUG [U2G C66U A69G A70G C71U] | -0.204
GGUCCGUUGGCGUAAUGGUAACGCGUUUCCCUCCUAAGGAGAAGACUGCGGGUUCGAGUCCCGUAUGGGAUG [U2G C27U C66U A69G C71U] | -0.282
GGUCCGUUGGCGUAAUGGUAACGCGUCUCCCUCCUAAGGAGAAGACUGCGGGUUCGAGUCCCGUAAGGAUUG [U2G C66A A70U C71U] | -0.0556
GGUCCGUUGGCGUAAUGGUAACGCGUCUCCCUCCUAAGGAGAAGACUGCGGGUUCGAGUCCCGUAUGGAACG [U2G C66U] | -0.0538
GGUCCGUUGGCGUAAUGGUAACGCGUCUCCCUCCUAAGGAGAAGACUGCGGGUUCGAGUCCCGUAAGGAACG [U2G C66A] | -0.0285
GGUCCGUUGGCGUAAUGGUAACGCGUUUCCCUCCUAAGGAGAAGACUGCGGGUUCGAGUCCCGUAAGGAACG [U2G C27U C66A] | -0.0584
GGUCCGUUGGCGUAAUGGUAACGCGUUUCCCUCCUAAGGAGAAGACUGCGGGUUCGAGUCCCGUAUGGAACG [U2G C27U C66U] | -0.0998
GGUCCGUUGGCGUAAUGGUAACGCGUCUCCCUCCUAAGGAGAAGACUGCGGGUUCGAGUCCCGUAAGGGUUG [U2G C66A A69G A70U C71U] | -0.291
GGUCCGUUGGCGUAAUGGUAACGCGUUUCCCUCCUAAGGAGAAGACUGCGGGUUCGAGUCCCGUAUGGGGUG [U2G C27U C66U A69G A70G C71U] | -0.264
GGUCCGUUGGCGUAAUGGUAACGCGUCUCCCUCCUAAGGAGAAGACUGCGGGUUCGAGUCCCGUAAGGGGUG [U2G C66A A69G A70G C71U] | -0.152
GGUCCGUUGGCGUAAUGGUAACGCGUCUCCCUCCUAAGGAGAAGAUUGCGGGUUCGAGUCCCGUAAGGGUUG [U2G C46U C66A A69G A70U C71U] | -0.34
GGUCCGUUGGCGUAAUGGUAACGCGUUUCCCUCCUAAGGAGAAGACUGCGGGUUCGAGUCCCGUAAGGGUUG [U2G C27U C66A A69G A70U C71U] | -0.431
GGUCCGUUGGCGUAAUGGUAACGCGUUUCCCUCCUAAGGAGAAGACUGCGGGUUCGAGUCCCGUAAGGAAUG [U2G C27U C66A C71U] | -0.148
GGUCCGUUGGCGUAAUGGUAACGCGUCUCCCUCCUAAGGAGAAGAUUGCGGGUUCGAGUCCCGUACGGGAUG [U2G C46U A69G C71U] | -0.0879
GGUCCGUUGGCGUAAUGGUAACGCGUCUCCCUCCUAAGGAGAAGAUUGCGGGUUCGAGUCCCGUAAGGGGUG [U2G C46U C66A A69G A70G C71U] | -0.139
GGUCCGUUGGCGUAAUGGUAACGCGUCUCCCUCCUAAGGAGAAGAUUGCGGGUUCGAGUCCCGUAAGGGUCG [U2G C46U C66A A69G A70U] | -0.0347
GGUCCGUUGGCGUAAUGGUAACGCGUCUCCCUCCUAAGGAGAAGAUUGCGGGUUCGAGUCCCGUAAGGGGCG [U2G C46U C66A A69G A70G] | -0.0404
GGUCCGUUGGCGUAAUGGUAACGCGUUUCCCUCCUAAGGAGAAGACUGCGGGUUCGAGUCCCGUAUGGGGCG [U2G C27U C66U A69G A70G] | -0.288
GGUCCGUUGGCGUAAUGGUAACGCGUUUCCCUCCUAAGGAGAAGACUGCGGGUUCGAGUCCCGUAUGGGUCG [U2G C27U C66U A69G A70U] | -0.212

Variant | yeast fitness (ln)
GGUCCGUUGGCGUAAUGGUAACGCGUCUCCCUCCUAAGGAGAAGAUUGCGGGUUCGAGUCCCGUAAGGAUUG [U2G C46U C66A A70U C71U] | -0.0966
GGUCCGUUGGCGUAAUGGUAACGCGUCUCCCUCCUAAGGAGAAGAUUGCGGGUUCGAGUCCCGUACGGAUUG [U2G C46U A70U C71U] | -0.0115
GGUCCGUUGGCGUAAUGGUAACGCGUCUCCCUCCUAAGGAGAAGAUUGCGGGUUCGAGUCCCGUAUGGGGCG [U2G C46U C66U A69G A70G] | -0.174
GGUCCGUUGGCGUAAUGGUAACGCGUCUCCCUCCUAAGGAGAAGAUUGCGGGUUCGAGUCCCGUAUGGGUCG [U2G C46U C66U A69G A70U] | -0.0704
GGUCCGUUGGCGUAAUGGUAACGCGUCUCCCUCCUAAGGAGAAGAUUGCGGGUUCGAGUCCCGUACGGAGUG [U2G C46U A70G C71U] | -0.284
GGUCCGUUGGCGUAAUGGUAACGCGUCUCCCUCCUAAGGAGAAGAUUGCGGGUUCGAGUCCCGUAAGGAACG [U2G C46U C66A] | -0.0933
GGUCCGUUGGCGUAAUGGUAACGCGUCUCCCUCCUAAGGAGAAGAUUGCGGGUUCGAGUCCCGUAUGGAACG [U2G C46U C66U] | -0.0936
GGUCCGUUGGCGUAAUGGUAACGCGUUUCCCUCCUAAGGAGAAGACUGCGGGUUCGAGUCCCGUAAGGAUUG [U2G C27U C66A A70U C71U] | -0.195
GGUCCGUUGGCGUAAUGGUAACGCGUUUCCCUCCUAAGGAGAAGACUGCGGGUUCGAGUCCCGUACGGAAUG [U2G C27U C71U] | -0.0721
GGUCCGUUGGCGUAAUGGUAACGCGUCUCCCUCCUAAGGAGAAGAUUGCGGGUUCGAGUCCCGUAUGGGACG [U2G C46U C66U A69G] | -0.119
GGUCCGUUGGCGUAAUGGUAACGCGUUUCCCUCCUAAGGAGAAGACUGCGGGUUCGAGUCCCGUAUGGAAUG [U2G C27U C66U C71U] | -0.194
GGUCCGUUGGCGUAAUGGUAACGCGUCUCCCUCCUAAGGAGAAGAUUGCGGGUUCGAGUCCCGUACGGGUUG [U2G C46U A69G A70U C71U] | -0.191
GGUCCGUUGGCGUAAUGGUAACGCGUCUCCCUCCUAAGGAGAAGACUGCGGGUUCGAGUCCCGUAAGGAUCG [U2G C66A A70U] | -0.157
GGUCCGUUGGCGUAAUGGUAACGCGUCUCCCUCCUAAGGAGAAGACUGCGGGUUCGAGUCCCGUAAGGAGCG [U2G C66A A70G] | -0.0918
GGUCCGUUGGCGUAAUGGUAACGCGUCUCCCUCCUAAGGAGAAGACUGCGGGUUCGAGUCCCGUAUGGGACG [U2G C66U A69G] | -0.195
GGUCCGUUGGCGUAAUGGUAACGCGUCUCCCUCCUAAGGAGAAGAUUGCGGGUUCGAGUCCCGUAUGGGGUG [U2G C46U C66U A69G A70G C71U] | -0.114
GGUCCGUUGGCGUAAUGGUAACGCGUCUCCCUCCUAAGGAGAAGACUGCGGGUUCGAGUCCCGUAAGGAAUG [U2G C66A C71U] | -0.108
GGUCCGUUGGCGUAAUGGUAACGCGUCUCCCUCCUAAGGAGAAGACUGCGGGUUCGAGUCCCGUAUGGGUCG [U2G C66U A69G A70U] | -0.285
GGUCCGUUGGCGUAAUGGUAACGCGUCUCCCUCCUAAGGAGAAGACUGCGGGUUCGAGUCCCGUAUGGGGCG [U2G C66U A69G A70G] | -0.151
